According to ChEMBL document CHEMBL3588757, “Structure-based design, synthesis and biological testing of piperazine-linked bis-epipodophyllotoxin etoposide analogs” (Bioorg Med Chem, 2015):

Key:
NCI-H460 [1] = test: Cytotoxicity against human NCI-H460 cells assessed as cell growth at 0.05 uM by SRB assay; type: functional; conditions: read-out: Activity
[2] = Cytotoxicity against human NCI-ADR-RES cells assessed as cell growth at 0.05 uM by SRB assay; type: functional; conditions: read-out: Activity
OVCAR-3 = test: Cytotoxicity against human OVCAR3 cells assessed as cell growth at 5 uM by SRB assay; type: functional; conditions: read-out: Activity
MCF7 [3] = test: Cytotoxicity against human MCF7 cells assessed as cell growth at 0.05 uM by SRB assay; type: functional; conditions: read-out: Activity
RXF 393 [4] = test: Cytotoxicity against human RXF393 cells assessed as cell growth at 50 uM by SRB assay; type: functional; conditions: read-out: Activity
MDA-MB-231 = test: Cytotoxicity against human MDA-MB-231/ATCC cells assessed as cell growth at 0.05 uM by SRB assay; type: functional; conditions: read-out: Activity
KM12 = test: Cytotoxicity against human KM12 cells assessed as cell growth at 0.5 uM by SRB assay; type: functional; conditions: read-out: Activity
SK-MEL-5 = test: Cytotoxicity against human SK-MEL-5 cells assessed as cell growth at 5 uM by SRB assay; type: functional; conditions: read-out: Activity
OVCAR-4 = test: Cytotoxicity against human OVCAR4 cells assessed as cell growth at 5 uM by SRB assay; type: functional; conditions: read-out: Activity
NCI-H460 [5] = test: Cytotoxicity against human NCI-H460 cells assessed as cell growth at 0.5 uM by SRB assay; type: functional; conditions: read-out: Activity
[6] = Cytotoxicity against human Hs578T cells assessed as cell growth at 0.5 uM by SRB assay; type: functional; conditions: Hs-578T, read-out: Activity
How it was run: (§1)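 Measured in the NCI-60 human tumour cell line panel using five-dose testing. Growth was recorded at each dose for each cell line, and a GI50 was derived for each line.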

HCC 2998 [7] = test: Cytotoxicity against human HCC2998 cells assessed as cell growth at 0.005 uM by SRB assay; type: functional; conditions: read-out: Activity; how it was run: as §1
HL-60(TB) = test: Cytotoxicity against human HL-60(TB) cells assessed as cell growth at 0.005 uM by SRB assay; type: functional; conditions: read-out: Activity; how it was run: as §1
M14 [8] = test: Cytotoxicity against human M14 cells assessed as cell growth at 0.005 uM by SRB assay; type: functional; conditions: read-out: Activity
MDA-MB-468 = test: Cytotoxicity against human MDA-MB-468 cells by SRB assay; type: functional
How it was run: (§2)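 NCI-60 panel screen; 5-dose testing giving GI50 per cell line, plus a single 10 µM one-dose test. Method details not given beyond the NCI screen.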

SW-620 = test: Cytotoxicity against human SW620 cells assessed as cell growth at 0.5 uM by SRB assay; type: functional; conditions: read-out: Activity
MOLT-4 [9] = test: Cytotoxicity against human MOLT4 cells assessed as cell growth at 0.5 uM by SRB assay; type: functional; conditions: read-out: Activity
HCC 2998 [10] = test: Cytotoxicity against human HCC2998 cells assessed as cell growth at 0.05 uM by SRB assay; type: functional; conditions: read-out: Activity; how it was run: as §1
UACC-257 = test: Cytotoxicity against human UACC257 cells assessed as cell growth at 50 uM by SRB assay; type: functional; conditions: read-out: Activity
IGROV-1 = test: Cytotoxicity against human IGROV1 cells assessed as cell growth at 0.5 uM by SRB assay; type: functional; conditions: read-out: Activity; how it was run: as §1
MOLT-4 [11] = test: Cytotoxicity against human MOLT4 cells assessed as cell growth at 50 uM by SRB assay; type: functional; conditions: read-out: Activity
RPMI-8226 = test: Cytotoxicity against human RPMI8226 cells assessed as cell growth at 0.005 uM by SRB assay; type: functional; conditions: read-out: Activity
MCF7 [12] = test: Cytotoxicity against human MCF7 cells by SRB assay; type: functional; how it was run: as §2
M14 [13] = test: Cytotoxicity against human M14 cells assessed as cell growth at 0.5 uM by SRB assay; type: functional; conditions: read-out: Activity
TK-10 = test: Cytotoxicity against human TK10 cells assessed as cell growth at 5 uM by SRB assay; type: functional; conditions: read-out: Activity
RXF 393 [14] = test: Cytotoxicity against human RXF393 cells assessed as cell growth at 0.05 uM by SRB assay; type: functional; conditions: read-out: Activity
[15] = Cytotoxicity against etoposide-resistant human K/VP.5 cells assessed as cell growth inhibition after 72 hrs by MTS assay; type: functional, cell-based; conditions: K/VP.5, 72 h
How it was run: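 K/VP.5 cells are a K562-derived subline, 26-fold etoposide-resistant, with decreased topoisomerase IIα mRNA and protein. Cells were grown in suspension in αMEM with 10% fetal calf serum. Drugs were given from DMSO stocks, with final DMSO typically 0.4% or less. Read-out was MTS absorbance after 72 h. Typically nine concentrations were run in duplicate on two days. IC50 came from a four-parameter logistic fit.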

HCT-15 = test: Cytotoxicity against human HCT15 cells by SRB assay; type: functional; how it was run: as §1
PC-3 [16] = test: Cytotoxicity against human PC3 cells assessed as cell growth at 5 uM by SRB assay; type: functional; conditions: read-out: Activity
SNB-75 [17] = test: Cytotoxicity against human SNB75 cells assessed as cell growth at 0.5 uM by SRB assay; type: functional; conditions: read-out: Activity
A549 = test: Cytotoxicity against human A549/ATCC cells assessed as cell growth at 0.005 uM by SRB assay; type: functional; conditions: read-out: Activity
U-251 [18] = test: Cytotoxicity against human U251 cells assessed as cell growth at 0.05 uM by SRB assay; type: functional; conditions: read-out: Activity
U-251 [19] = test: Cytotoxicity against human U251 cells assessed as cell growth at 0.005 uM by SRB assay; type: functional; conditions: read-out: Activity
PC-3 [20] = test: Cytotoxicity against human PC3 cells assessed as cell growth at 0.005 uM by SRB assay; type: functional; conditions: read-out: Activity
UACC-62 = test: Cytotoxicity against human UACC62 cells by SRB assay; type: functional; how it was run: as §2
NCI-H226 = test: Cytotoxicity against human NCI-H226 cells by SRB assay; type: functional; how it was run: as §2
DU-145 = test: Cytotoxicity against human DU145 cells by SRB assay; type: functional; how it was run: as §1
SNB-75 [21] = test: Cytotoxicity against human SNB75 cells assessed as cell growth at 0.05 uM by SRB assay; type: functional; conditions: read-out: Activity
CCRF-CEM = test: Cytotoxicity against human CCRF-CEM cells by SRB assay; type: functional
[22] = read-out: LC50 (the source's name)
[23] = read-out: pLC50 (the source's name) (converted)

COc1cc([C@@H]2c3cc4c(cc3[C@@H](NC(=O)CN3CCN(CCCCCCCCCCN5CCN(CC(=O)N[C@@H]6c7cc8c(cc7[C@@H](c7cc(OC)c(O)c(OC)c7)[C@H]7C(=O)OC[C@@H]76)OCO8)CC5)CC3)[C@H]3COC(=O)[C@H]23)OCO4)cc(OC)c1O
growth at 0.05 µM (NCI-H460 [1]): 90% | growth at 0.05 µM [2]: 97% | growth at 5 µM (OVCAR-3): 40% | growth at 0.05 µM (MCF7 [3]): 61% | growth at 50 µM (RXF 393 [4]): -47% | growth at 0.05 µM (MDA-MB-231): 92% | growth at 0.5 µM (KM12): 74% | growth at 5 µM (SK-MEL-5): 52% | growth at 5 µM (OVCAR-4): -28% | growth at 0.5 µM (NCI-H460 [5]): 94% | growth at 0.5 µM [6]: 77% | growth at 0.005 µM (HCC 2998 [7]): 99% | growth at 0.005 µM (HL-60(TB)): 96% | growth at 0.005 µM (M14 [8]): 94% | GI50 (MDA-MB-468; read-out: GI50): 844 nM | CC50 (MDA-MB-468; [22]): 16.9 µM | TGI (MDA-MB-468; read-out: TGI): 2620 nM | GI50 (MDA-MB-468; read-out: pGI50 (converted)): 851 nM | CC50 (MDA-MB-468; [23]): 17 µM | TGI (MDA-MB-468; read-out: pTGI (converted)): 2630 nM | growth at 0.5 µM (SW-620): 46% | growth at 0.5 µM (MOLT-4 [9]): 37% | growth at 0.05 µM (HCC 2998 [10]): 83% | growth at 50 µM (UACC-257): -58% | growth at 0.5 µM (IGROV-1): 44% | growth at 50 µM (MOLT-4 [11]): -100% | growth at 0.005 µM (RPMI-8226): 89% | GI50 (MCF7 [12]; read-out: GI50): 114 nM | CC50 (MCF7 [12]; [22]): 37.4 µM | TGI (MCF7 [12]; read-out: TGI): 8.5 µM | GI50 (MCF7 [12]; read-out: pGI50 (converted)): 115 nM | CC50 (MCF7 [12]; [23]): 37.2 µM | TGI (MCF7 [12]; read-out: pTGI (converted)): 8.51 µM | growth at 0.5 µM (M14 [13]): 65% | growth at 5 µM (TK-10): -4% | growth at 0.05 µM (RXF 393 [14]): 84% | IC50 [15]: 114 nM | GI50 (HCT-15; read-out: GI50): 359 nM | CC50 (HCT-15; [22]): 3.39 µM | TGI (HCT-15; read-out: TGI): 1240 nM | GI50 (HCT-15; read-out: pGI50 (converted)): 363 nM | CC50 (HCT-15; [23]): 3.39 µM | TGI (HCT-15; read-out: pTGI (converted)): 1230 nM | growth at 5 µM (PC-3 [16]): 17% | growth at 0.5 µM (SNB-75 [17]): 34% | growth at 0.005 µM (A549): 74% | growth at 0.05 µM (U-251 [18]): 69% | growth at 0.005 µM (U-251 [19]): 85% | growth at 0.005 µM (PC-3 [20]): 99% | GI50 (UACC-62; read-out: GI50): 7.23 µM | CC50 (UACC-62; [22]): > 50 µM | TGI (UACC-62; read-out: TGI): 24.1 µM | GI50 (UACC-62; read-out: pGI50 (converted)): 7.24 µM | CC50 (UACC-62; [23]): > 50.1 µM | TGI (UACC-62; read-out: pTGI (converted)): 24 µM | GI50 (NCI-H226; read-out: GI50): 469 nM | CC50 (NCI-H226; [22]): 22.6 µM | TGI (NCI-H226; read-out: TGI): 9.32 µM | GI50 (NCI-H226; read-out: pGI50 (converted)): 468 nM | CC50 (NCI-H226; [23]): 22.4 µM | TGI (NCI-H226; read-out: pTGI (converted)): 9.33 µM | GI50 (DU-145; read-out: GI50): 153 nM | CC50 (DU-145; [22]): 14.6 µM | TGI (DU-145; read-out: TGI): 2890 nM | GI50 (DU-145; read-out: pGI50 (converted)): 151 nM | CC50 (DU-145; [23]): 14.5 µM | TGI (DU-145; read-out: pTGI (converted)): 2880 nM | growth at 0.05 µM (SNB-75 [21]): 82% | GI50 (CCRF-CEM; read-out: GI50): 80.9 nM | CC50 (CCRF-CEM; [22]): > 50 µM | GI50 (CCRF-CEM; read-out: pGI50 (converted)): 81.3 nM | CC50 (CCRF-CEM; [23]): > 50.1 µM
